How the values were obtained:
[1] = system: B16F10 mouse melanoma cells; test: Melanin content assay in B16F10 cells; format: cell-based; settings: αMSH (10 nM) induced B16F10 melanoma cells (Fig. 6A)
Outline: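 B16F10 cells grown in DMEM with 10% FBS and 1% penicillin/streptomycin at 37℃, 5% CO2, under αMSH (10 nM) stimulation. Seeded in 12-well plates for 24 h, refed and held 48 h in triplicate cultures, then trypsinised. Washed twice in PBS, lysed in 1 N NaOH/10% DMSO at 80℃ for 1 h; absorbance 405 nm versus untreated cells. Mean±SD; unpaired t-test.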

[2] = system: Melan-a mouse melanocytes; test: Melanin content assay in Melan-a cells; format: cell-based; settings: αMSH (10 nM) induced Melan-a cells (Fig. 6B)
Outline: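 Immortal non-tumorigenic mouse melanocytes kept in RPMI 1640 with 10% FBS, 1% penicillin/streptomycin and 200 nM TPA at 37℃, 10% CO2, subcultured every 4th day. Melanin content measured under αMSH (10 nM) stimulation and expressed as % of untreated control alongside MTT viability. Mean±SD; unpaired t-test.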

[3] = system: Mushroom tyrosinase (EC 1.14.18.1); test: In vitro mushroom tyrosinase assay; format: biochemical
Outline: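 Mushroom tyrosinase (EC 1.14.18.1), enzyme stock 1,100 units/ml (0.516 mg/ml) in 0.1 M phosphate buffer, mixed with phosphate buffer, test compound or reference inhibitor, and 5 mM L-dopa solution. Incubated 10 min at 37℃; dopachrome read at 475 nm. % inhibition = (ΔAcontrol−ΔAsample)/ΔAcontrol×100; IC50 = concentration giving 50% inhibition. Triplicate wells; experiments run at least three times; mean±SD, unpaired t-test.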

| Compound | effect on melanin content (in words) [1] | effect on melanin content (in words) [2] | dose dependence of mushroom tyrosinase inhibition ([3]; 5, 10, 20, 40, and 80 µM (Fig. 4, 5)) | maximum inhibitory effect of tyrosinase activity ([3]; in vitro tyrosinase screening, as restated in the discussion) [%] |
| --- | --- | --- | --- | --- |
| OC[C@H]1O[C@@H](Oc2ccc(O)cc2)[C@H](O)[C@@H](O)[C@@H]1O [Arbutin, hydroquinone-beta-D-glucopyranoside] | inhibited melanin content | inhibited melanin content | – | – |
| KA-CDPGYIGSR [KA-CR9] | – | – | dose-dependent inhibition | 84 |
